Results as given in BindingDB's records for doi:10.1021/acs.jmedchem.6b01066 (University of Copenhagen, 2016).

Biological target: T1, Excitatory amino acid transporter 3 (Homo sapiens, UniProt P43005)
T1 sequence (P43005 whole entry): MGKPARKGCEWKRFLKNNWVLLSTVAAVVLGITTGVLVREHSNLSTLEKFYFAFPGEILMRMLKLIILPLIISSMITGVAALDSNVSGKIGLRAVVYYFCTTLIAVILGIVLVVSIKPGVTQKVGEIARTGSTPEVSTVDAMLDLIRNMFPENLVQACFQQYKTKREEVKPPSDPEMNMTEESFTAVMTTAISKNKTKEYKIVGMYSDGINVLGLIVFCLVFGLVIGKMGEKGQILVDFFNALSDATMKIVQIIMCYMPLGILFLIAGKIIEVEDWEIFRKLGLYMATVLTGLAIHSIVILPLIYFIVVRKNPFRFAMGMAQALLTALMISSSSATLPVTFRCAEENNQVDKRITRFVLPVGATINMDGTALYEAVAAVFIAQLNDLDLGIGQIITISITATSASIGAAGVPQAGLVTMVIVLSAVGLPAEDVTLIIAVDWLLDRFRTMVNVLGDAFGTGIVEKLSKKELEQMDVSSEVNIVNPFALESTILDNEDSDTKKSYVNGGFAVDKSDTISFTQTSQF
Assay: Inhibition of [3H]-D-Asp uptake at human EAAT3 expressed in HEK293 cells measured after 3 mins by TopCount method
How it was run: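 Stably transfected EAAT1-, EAAT2- or EAAT3-HEK293 lines grown in high-glucose GlutaMAX DMEM with 5% dialyzed FBS, penicillin/streptomycin and […]. Cells were seeded and reached confluence in 16−24 h, then washed in uptake buffer (HBSS, 20 mM HEPES, 1 mM CaCl₂, 1 mM MgCl₂, pH 7.4). Uptake ran 3 min at room temperature with 100 nM [³H]-D-aspartate plus test compound at varied concentrations. Two ice-cold washes, then scintillation counting. IC₅₀ from concentration−inhibition curves, n = 3−5.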

Q: Which IC50 does the source give for N[C@H](C(=O)O)C(NC(=O)Oc1ccccc1)C(=O)O (stereo partly specified) here?
A: 316 µM
